LEDGF integ inh: blocks HIV-1 LEDGF/p75-dependent DNA integration; TR-FRET IN-LEDGF/p75 DNA integration, Eu/Cy5; inhibition, % at 3.7 µM; 370,000 tested, 0.64% active; AID 743269;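 active = inhibition above the screen-wide mean plus 3 SD, cut at about 13% in these data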;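 note: signal is the Cy5 over europium emission ratio at 671 and 618 nm; 0% = plate median of compound wells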
UHRF1 MBD2 ctr: human UHRF1 methylated DNA binding inhibitors; Q96T88; UHRF1 binding to methylated oligo, TR-FRET; inhibition, % at 4.4 µM; 370,000 tested, 0.75% active; AID 687016; in the data active = inhibition above about 21%;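 note: UHRF1 SRA domain binding a hemimethylated CpG hairpin DNA probe; 0% = median of test compound wells and 100% = reference inhibitor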
rCAG RNA binder: binds r(CAG) RNA repeats. r(CAG) RNA repeat, TO-PRO-1 dye displacement fluorescence. inhibition, % at 3 µM. 370,000 tested, 1.3% active;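 active = inhibition above the plate cutoff, the mean of all test compounds on that plate plus 3 SD, cut at about 35% in these data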;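 note: 0% = DMSO alone and 100% = 100 µM mitoxantrone as full dye displacement; higher means more dye released from RNA so lower well fluorescence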
ATG4B inhibitor: ATG4B (human) cysteine protease inhibition | ATG4B cleavage of LC3-PLA2, NBD-HPC fluorescence, 1 h | 340,000 tested, 0.51% active | inhibition, % at 8.33 µM | Q9Y4P1; in the data active = inhibition above about 40%
MBD2 inh: blocks human MBD2 binding to methylated DNA; 370,000 tested, 0.31% active; inhibition, % at 4.4 µM; TR-FRET, MBD2 binding to methylated oligonucleotide; in the data active = inhibition above about 13%
Target sequence (Q9UBB5 whole entry, looked up): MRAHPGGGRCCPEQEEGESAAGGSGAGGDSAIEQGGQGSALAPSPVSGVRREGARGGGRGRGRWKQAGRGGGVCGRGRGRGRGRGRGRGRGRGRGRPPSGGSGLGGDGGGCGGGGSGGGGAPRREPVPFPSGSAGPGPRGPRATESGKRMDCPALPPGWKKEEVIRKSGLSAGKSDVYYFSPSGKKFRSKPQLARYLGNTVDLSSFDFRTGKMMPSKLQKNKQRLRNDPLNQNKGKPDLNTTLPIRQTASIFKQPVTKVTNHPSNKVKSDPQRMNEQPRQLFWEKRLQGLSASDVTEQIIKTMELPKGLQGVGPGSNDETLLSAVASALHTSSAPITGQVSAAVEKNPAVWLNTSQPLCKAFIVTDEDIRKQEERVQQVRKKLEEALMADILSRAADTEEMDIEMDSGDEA
CSN deneddyl inh: blocks human CSN-mediated cullin deneddylation | inhibition, % at 12.5 µM | AID 651999 | Q92905 | 360,000 tested, 0.38% active | Purified CSN, SCF-Nedd8-OG deneddylation, fluorescence polarization;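 active = pattern-corrected inhibition above about 35%, with an unprinted fluorescence ratio check between 0.5 and 1.5, limit read from the data, passing the limit was not always enough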;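 note: 0% = enzyme with substrate and 100% = substrate without enzyme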
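Test system: purified human Csn5 enzyme expressed in HEK293T cells. Amount: 0.24 nM enzyme. Reagent: SCFSkp2-Nedd8OG substrate at 10 nM final. Schedule: 90 min incubation of compound, enzyme and substrate at room temperature. Detection: fluorescence polarization. Read-out: % inhibition of substrate cleavage by Csn5.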
IN multimer up: counter-screen for LEDGF/p75 integration inhibitors: HIV-1 integrase multimerization activators; activation, % at 7.7 µM; 2,000 tested, 17% active; TR-FRET HIV-1 integrase multimerization, biochemical; shares compounds with LEDGF integ inh; in the data active = activation above about 8.9%
TRFRET interf: counter-screen for LEDGF/p75 integration inhibitors: TR-FRET optical interference | 2,000 tested, under 10 active | inhibition, % at 7.7 µM | shares compounds with LEDGF integ inh | AID 1053135 | TR-FRET optical interference counterscreen, HIV-1 IN multimerization;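 active = inhibition above the mean over all tested compounds plus 3 SD, which no compound reached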;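 note: 0% = integrase with antibodies and DMSO and 100% = antibodies without integrase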
LEDGF integ conf: LEDGF/p75-dependent HIV-1 integration inhibition, confirmation. AID 1053136. shares compounds with LEDGF integ inh. TR-FRET LEDGF/p75-dependent HIV-1 integration, biochemical. 2,000 tested, 36% active. inhibition, % at 3.7 µM; in the data active = inhibition above about 14%
* marks the source's active call; other numbers are inactive results; / = no result given. Most compounds without a hit are left out; they make up all but 3.1% or so of the library.

SMILES	LEDGF integ inh	UHRF1 MBD2 ctr	rCAG RNA binder	ATG4B inhibitor	MBD2 inh	CSN deneddyl inh	IN multimer up	TRFRET interf	LEDGF integ conf
Cc1ccc2nc(NC3=NC4(CCCC4)C4=C(CCCC4=O)N3)oc2c1	4	-1	9	/	-2	6	/	/	/
COc1ccc(CCNCC(O)COc2cccc(C)c2)cc1OC (stereo unspecified)	-4	2	1	/	-2	/	/	/	/
CC1=C(SCc2ccccc2)C(=O)c2ccccc2C1=O	24*	3	27	-9	-17	27	5	-18	44*
CCOC1=C2[C@@H](CN(S(=O)(=O)c3ccccc3C)[C@H]2c2ccc(Cl)cc2)[C@H]2C(=O)N(c3ccccc3)C(=O)[C@H]2C1	37*	-1	16	/	-4	3	1	-3	-9
O=C(Nc1cc([N+](=O)[O-])ccc1N1CCOCC1)c1cccs1	1	-1	-1	4	-1	2	/	/	/
CC(C)CC1=NN2C(=N)/C(=C\c3coc4ccccc4c3=O)C(=O)N=C2S1	26*	-13	-178	27	-3	-70	0	-1	23*
O=C(O)c1cccc(-n2cccc2/C=C2\NC(=O)N(Cc3ccc(F)cc3)C2=O)c1	2	9	30	6	1	21	/	/	/
O=C(N/N=C/c1ccco1)C1CC1(c1ccccc1)c1ccccc1 (stereo unspecified)	-4	-1	2	0	-2	-7	/	/	/
Nc1ccc(N(CCO)CCO)cc1	24*	7	-10	16	-9	8	12*	-62	28*
C=CCCC1CN(Cc2ccc(OC)cc2)S(=O)(=O)c2c(cccc2N(C)S(=O)(=O)c2ccc(C)cc2)O1 (stereo unspecified)	89*	-2	6	/	0	/	2	-10	-8
C(=C\c1ccc2nncn2c1)/c1ccccc1	14*	-3	18	/	1	13	-4	15	13
OC(c1ccccc1)(c1ccccc1)C1CCN(CCCNc2ccccc2F)CC1	-3	0	2	/	1	/	/	/	/
O=C(c1cccc(C(F)(F)F)c1)N1CC[C@H]2[C@H](CCCN2Cc2ccc(F)cc2)C1	-2	-1	-1	/	1	/	/	/	/
CCOC(=O)/C=C/C(=O)Nc1ccccc1-c1ccccc1NC(=O)/C=C/C(=O)OCC	56*	-2	1	8	0	-8	0	-1	-9
CC(=O)Nc1ccc(S(=O)(=O)NCCC(=O)OC(C)C(=O)NC2(C#N)CCCCC2)cc1 (stereo unspecified)	67*	0	4	-6	1	8	-1	3	-8
COc1ccc(N2CCN(C(=O)c3ccc4c(c3)[nH]c(=S)n3c5ccccc5nc43)CC2)cc1	15*	43*	28	/	8	/	5	-24	-8
COc1ccc(CC(=O)NCCC(C)C)cc1S(=O)(=O)N1CCOCC1	89*	-1	-4	0	5	-3	-3	14	-2
Oc1c(Br)cc(Cl)cc1C=Nc1ccc(N2CCOCC2)cc1	19*	2	6	8	-4	-6	2	-8	25*
Cc1cc(C)cc(OC(C)CCN2CCC(C(O)(c3ccccc3)c3ccccc3)CC2)c1 (stereo unspecified)	0	-1	-1	/	-6	/	/	/	/
CC(C)(C)C(=O)CSc1nnc(SCc2cccc3ccccc23)s1	-1	-1	0	/	1	/	/	/	/
C=CCc1cccc(C=NNC(=O)c2ccco2)c1O	-7	-1	5	/	1	/	/	/	/
CCC(C)(C)NC(=O)C(c1cccc(OC)c1OC)N(C(=O)CCC(=O)Nc1cc(C)on1)C(C)C (stereo unspecified)	16*	0	-2	-9	-5	1	-1	3	-14
O=C(/C=C/c1ccco1)Nc1ccccc1C(=O)Nc1cccc(C(=O)O)c1	25*	20	27	4	5	13	4	-21	19*
O=C(COC(=O)Cc1ccsc1)NCc1ccccc1	30*	1	-1	-3	3	-1	2	-8	-1
Cc1ccccc1CN1[C@@H](C)[C@H](c2ccccc2)Oc2cccc(N3CCCC(C)C3)c2S1(=O)=O (stereo partly specified)	-2	-2	5	/	1	/	/	/	/
SMILES	LEDGF integ inh	UHRF1 MBD2 ctr	rCAG RNA binder	ATG4B inhibitor	MBD2 inh	CSN deneddyl inh	IN multimer up	TRFRET interf	LEDGF integ conf
COc1cc(C(=O)OCC(=O)c2c[nH]c3ccccc23)ccc1OCC(=O)N1CCOCC1	-2	4	14	-5	-2	-4	/	/	/
Oc1cc2c(cc1O)C1c3ccc(O)c(O)c3OCC1(O)C2 (stereo unspecified)	89*	12	1	-23	9	18	41*	-205	79*
COc1ccc(/C=N/Nc2cc(C)nc3ccccc23)cc1	4	-17	27	-2	8	4	/	/	/
CN1CCN(C2=C(NS(=O)(=O)c3cccs3)C(=O)c3ccccc3C2=O)CC1	2	-12	-1	-4	-17	1	/	/	/
Brc1ccc(C2=Nc3cccc4cccc(c34)N2)o1	42*	0	19	7	6	5	-1	4	5
CN[C@H]1C[C@H]2c3[nH]c4cccc(-c5cccc(F)c5)c4c3CCN2C(=O)[C@H]1[C@H](C)O	-3	-2	8	/	1	/	/	/	/
COc1ccc(C(=O)N2CCC(C(=O)c3ccc(F)cc3)CC2)cc1	80*	1	-1	-1	3	1	0	1	-4
CCN(CC)c1ccc(N=Cc2ccc(N(CC)CC)cc2O)cc1	15*	-2	7	4	-7	31	6	-22	-6
Cc1ccc(-n2c(SCC(=O)Nc3ccc(OCc4ccccc4)cc3)nnc2-c2cnccn2)cc1	4	1	8	/	1	/	/	/	/
Cc1cccc(NC(=O)CNCC(=O)Nc2cccc(C)c2C)c1C	7	0	0	-8	6	1	/	/	/
CC(C)=CCC1=C(OCC(=O)O)C(=O)c2ccccc2C1=O	25*	12	13	24	-3	12	4	-12	57*
c1cncc(CNc2nc(-c3cccnc3)nc3ccccc23)c1	1	-2	4	-10	-1	2	/	/	/
Cc1ccc(NC(=O)Cc2c(C(=O)O)n(C)c3ccccc23)cc1F	2	0	27	-8	-4	-8	/	/	/
O=C(/C=C/c1ccco1)Nc1ccccc1C(=O)O	17*	24*	19	2	4	14	1	-3	33*
O=c1oc(/C=C/c2ccco2)nc2sc3c(c12)CCC3	25*	40*	25	2	12	42*	1	-4	2
COc1cc(NCCCC(C)N)c2ncccc2c1 (stereo unspecified)	30*	-4	9	20	-16	-12	5	-19	63*
